≈ marks a conversion by molar mass, not a printed value.
How the values were obtained:
Format in all cases: functional
Citrobacter = assay: Antibacterial activity against Citrobacter spp. by broth microdilution method
Method in brief: (§1)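 MICs were determined by CLSI broth microdilution against clinical isolate panels that included aminoglycoside-resistant isolates. […] MIC90 was derived per group and not calculated when n was <10. Imipenem, ceftobiprole, ciprofloxacin and tigecycline MICs were also determined for the resistant isolates.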

Escherichia coli = assay: Antibacterial activity against Escherichia coli by broth microdilution method; method in brief: as §1
Enterobacter sp. = assay: Antibacterial activity against Enterobacter spp. by broth microdilution method; method in brief: as §1
Klebsiella sp. = assay: Antibacterial activity against Klebsiella spp. by broth microdilution method; method in brief: as §1
Proteus mirabilis = assay: Antibacterial activity against Proteus mirabilis by broth microdilution method; method in brief: as §1
[1] = Antibacterial activity against indole positive Proteae by broth microdilution method; method in brief: as §1
Serratia sp. = assay: Antibacterial activity against Serratia spp. by broth microdilution method; conditions: Serratia sp. (in: enterobacteria); method in brief: as §1
Acinetobacter sp. = assay: Antibacterial activity against Acinetobacter spp. by broth microdilution method; method in brief: as §1
Pseudomonas aeruginosa = assay: Antibacterial activity against Pseudomonas aeruginosa by broth microdilution method; method in brief: as §1
Staphylococcus sp. = assay: Antibacterial activity against Staphylococcus spp. by broth microdilution method; method in brief: as §1

SMILES	MIC50 (Citrobacter) [µg/mL]	MIC50 (Escherichia coli) [µg/mL]	MIC90 (Escherichia coli) [µg/mL]	MIC50 (Enterobacter sp.) [µg/mL]	MIC90 (Enterobacter sp.) [µg/mL]	MIC50 (Klebsiella sp.) [µg/mL]	MIC90 (Klebsiella sp.) [µg/mL]	MIC50 (Proteus mirabilis) [µg/mL]	MIC90 (Proteus mirabilis) [µg/mL]	MIC50 [1] [µg/mL]	MIC50 (Serratia sp.) [µg/mL]	MIC50 (Acinetobacter sp.) [µg/mL]	MIC90 (Acinetobacter sp.) [µg/mL]	MIC50 (Pseudomonas aeruginosa) [µg/mL]	MIC90 (Pseudomonas aeruginosa) [µg/mL]	MIC50 (Staphylococcus sp.) [µg/mL]	MIC90 (Staphylococcus sp.) [µg/mL]
Nc1nc(/C(=N/O)C(=O)N[C@@H]2C(=O)N3C(C(=O)O)=C(/C=C4\CCN([C@@H]5CCNC5)C4=O)CS[C@H]23)ns1 [CEFTOBIPROLE]	1 (≈ 1.87 µM)	> 32	> 32	> 32	> 32	> 32	> 32	0.125 (≈ 0.234 µM)	> 32	> 32	> 32	> 32	> 32	16 (≈ 29.9 µM)	> 32		
C[C@@H](O)[C@H]1C(=O)N2C(C(=O)O)=C(SCCNC=N)C[C@H]12 [IMIPENEM ANHYDROUS]	0.5 (≈ 1.67 µM)	0.125 (≈ 0.418 µM)	0.25 (≈ 0.835 µM)	1 (≈ 3.34 µM)	4 (≈ 13.4 µM)	0.25 (≈ 0.835 µM)	> 16	4 (≈ 13.4 µM)	8 (≈ 26.7 µM)	1 (≈ 3.34 µM)	1 (≈ 3.34 µM)	2 (≈ 6.68 µM)	> 16	4 (≈ 13.4 µM)	16 (≈ 53.4 µM)		
O=C(O)c1cn(C2CC2)c2cc(N3CCNCC3)c(F)cc2c1=O [CIPROFLOXACIN]	8 (≈ 24.1 µM)	> 16	> 16	1 (≈ 3.02 µM)	> 16	16 (≈ 48.3 µM)	> 16	2 (≈ 6.04 µM)	> 16	16 (≈ 48.3 µM)	4 (≈ 12.1 µM)	> 16	> 16	8 (≈ 24.1 µM)	> 16	16 (≈ 48.3 µM)	> 16

— ChEMBL document CHEMBL1687796, “Synthesis and spectrum of the neoglycoside ACHN-490” (2010)
